Experimental data reported in article PMC3582387 (Chemistry & biology, 2012).

How the values were obtained:
[1] = test system: BCL-XL-rescued p185+Arf−/−/Mcl-1-deleted B-ALL cells; assay: Caspase 3/7 activation; assay type: cell-based, murine; details: 8 h post-treatment
MCL-1ΔNΔC [2] = target: T1, MCL-1ΔNΔC (Homo sapiens, UniProt Q07820); assay: Competitive FP assay against the FITC-MCL-1 SAHBA/MCL-1ΔNΔC interaction; assay type: binding
Bax−/−Bak−/− MEFs [3] = assay: Caspase 3/7 activation, Bax−/−Bak−/− MEFs; assay type: cell-based, mouse; details: 8 h
In short: (§1)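 Wild-type or Bax−/−Bak−/− mouse embryonic fibroblasts are kept in high-glucose DMEM with 10% FBS, penicillin/streptomycin, 2 mM L-glutamine, 50 mM HEPES, non-essential amino acids and 50 µM β-mercaptoethanol. Cells are seeded at 5×10^3/well for 24 h, then given serial dilutions of test compound or vehicle (0.4% DMSO). Caspase-Glo 3/7 reagent is added at 8 h and luminescence is read.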

[4] = test system: BCL-XL-rescued p185+Arf−/−/Mcl-1-deleted B-ALL cells; assay: Cell viability; assay type: cell-based, murine
MCL-1ΔNΔC [5] = target: T1, MCL-1ΔNΔC; assay: BAX-mediated liposomal release assay, suppression by MCL-1ΔNΔC; assay type: biochemical; details: 20 nM tBID, 250 nM BAX
MCL-1ΔNΔC [6] = target: T1, MCL-1ΔNΔC; assay: Competitive FP assay against the FITC-BID BH3/MCL-1ΔNΔC interaction; assay type: binding
[7] = test system: MCL-1-rescued p185+Arf−/−/Mcl-1-deleted B-ALL cells; assay: Cell viability; assay type: cell-based, murine
In short: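 B-ALL cells come from Mcl-1f/f Arf−/− mouse marrow transformed with BCR-ABL(p185)-IRES-luciferase. They were stably transduced with MSCV-Puro-Mcl-1, and endogenous Mcl-1 was then deleted with MSCV-Cre-IRES-GFP; cells are kept in RPMI 1640/10% FBS. Cells (4×10^4/well) get serial dilutions of test compound or 0.4% DMSO in DMEM at 37 °C, with CellTiter-Glo luminescence read at 24 h. Data are normalized to vehicle; runs are at least duplicate and repeated twice with independent cultures.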

Bax−/−Bak−/− MEFs [8] = assay: Cell viability, Bax−/−Bak−/− MEFs; assay type: cell-based, mouse; details: same dose range as leukemia cells, 24 h
In short: (§2)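 MEFs (wild-type or Bax−/−Bak−/−) are maintained in supplemented high-glucose DMEM (10% FBS, antibiotics, L-glutamine, HEPES, β-mercaptoethanol). They are plated at 5×10^3 cells/well and allowed 24 h before exposure to serially diluted test compound, with 0.4% DMSO as vehicle. Viability is read as CellTiter-Glo luminescence after 24 h of treatment.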

wild-type MEFs [9] = assay: Cell viability, wild-type MEFs; assay type: cell-based, mouse; details: same dose range as leukemia cells, 24 h
In short: as §2

wild-type MEFs [10] = assay: Caspase 3/7 activation, wild-type MEFs; assay type: cell-based, mouse; details: 8 h
In short: as §1

MCL-1/BAK complex = MCL-1/BAK complex (Mus musculus, UniProt P97287); assay: Co-immunoprecipitation of MCL-1/BAK complex in MCL-1-reconstituted B-ALL cells; assay type: cell-based, murine; details: 6 h incubation
In short: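 MCL-1-reconstituted Mcl-1-deleted B-ALL cells (5×10^6) were given vehicle or test compound for 6 h. Lysate was precleared on protein A/G, then taken with anti-MCL-1 overnight at 4°C plus A/G beads for 1 h. After three washes and elution at 90°C, SDS-PAGE/Western probed MCL-1 and BAK.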

[11] = test system: MCL-1-rescued p185+Arf−/−/Mcl-1-deleted B-ALL cells; assay: Caspase 3/7 activation; assay type: cell-based, murine; details: 8 h post-treatment
In short: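 Mcl-1-floxed Arf−/− mouse marrow was transformed with p185-IRES-luciferase, stably rescued with MSCV-Puro-Mcl-1, and endogenous Mcl-1 was deleted via MSCV-Cre-IRES-GFP. Cells were kept in supplemented RPMI 1640 and seeded at 4×10^4/well. Serial dilutions of test compound or vehicle (0.4% DMSO) were added in DMEM at 37°C. Caspase-Glo 3/7 luminescence was read at 8 h. Values were normalized to vehicle (mean ± SEM, ≥duplicate, two independent cultures).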

BCL-XLΔC = BCL-XLΔC (Homo sapiens, UniProt Q07817); assay: Competitive FP assay against the FITC-BID BH3/BCL-XLΔC interaction; assay type: binding
Sequence of BCL-XLΔC (Q07817 1-212 limits assumed, stated change not applied): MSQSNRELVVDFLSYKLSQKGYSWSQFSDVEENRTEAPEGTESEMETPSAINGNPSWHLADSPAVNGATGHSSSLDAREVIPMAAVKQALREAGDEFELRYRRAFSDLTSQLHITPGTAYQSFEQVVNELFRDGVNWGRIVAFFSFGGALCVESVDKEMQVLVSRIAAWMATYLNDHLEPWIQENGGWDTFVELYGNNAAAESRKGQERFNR

T1 sequence (Q07820 172-327, stated change not applied): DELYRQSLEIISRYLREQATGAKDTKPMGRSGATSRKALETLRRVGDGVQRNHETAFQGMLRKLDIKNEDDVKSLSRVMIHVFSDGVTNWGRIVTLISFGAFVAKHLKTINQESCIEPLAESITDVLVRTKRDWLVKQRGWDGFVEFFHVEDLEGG
Sequence of MCL-1/BAK complex (P97287 whole entry, one chain of several): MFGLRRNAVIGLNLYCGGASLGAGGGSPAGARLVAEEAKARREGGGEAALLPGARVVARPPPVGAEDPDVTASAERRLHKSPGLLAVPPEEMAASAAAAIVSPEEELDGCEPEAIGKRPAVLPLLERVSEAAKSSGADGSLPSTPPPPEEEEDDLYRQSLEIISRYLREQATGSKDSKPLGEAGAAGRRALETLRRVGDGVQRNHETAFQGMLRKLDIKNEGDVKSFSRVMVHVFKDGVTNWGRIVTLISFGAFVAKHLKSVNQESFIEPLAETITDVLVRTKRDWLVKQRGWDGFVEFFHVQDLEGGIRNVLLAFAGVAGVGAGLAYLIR

Row | SMILES | Caspase 3/7 activation in BCL-XL-dependent cells [1] | Competition with FITC-MCL-1 SAHBA for MCL-1ΔNΔC binding (in words) (MCL-1ΔNΔC [2]) | Caspase 3/7 activation in Bax−/−Bak−/− MEFs (Bax−/−Bak−/− MEFs [3]) | IC50 ([4]; Mus musculus, 24 h, read-out: IC50, cell viability of BCL-XL-dependent cells) [µM] | Blockade of MCL-1ΔNΔC suppression of tBID-induced BAX activation (liposomal release) (MCL-1ΔNΔC [5]) | Competition with FITC-BID BH3 for MCL-1ΔNΔC binding (in words) (MCL-1ΔNΔC [6]) | Effect on viability of MCL-1-dependent cells (in words) ([7]; CellTiter-Glo at 24 h) | Effect on viability of Bax−/−Bak−/− MEFs (Bax−/−Bak−/− MEFs [8]) | Effect on viability of wild-type MEFs (wild-type MEFs [9]) | Caspase 3/7 activation in wild-type MEFs (wild-type MEFs [10]) | Dissociation of the inhibitory MCL-1/BAK complex (co-immunoprecipitation) (MCL-1/BAK complex) | Effect on viability of BCL-XL-dependent cells (in words) ([4]; CellTiter-Glo at 24 h) | IC50 (MCL-1ΔNΔC [6]) [µM] | Fold difference of IC50 for MCL-1ΔNΔC versus IC50 of ABT-737 for BCL-XLΔC (MCL-1ΔNΔC [6]; competition with FITC-BID BH3, MIM1 less potent) [fold] | IC50 ([7]; Mus musculus, 24 h, read-out: IC50, cell viability of MCL-1-dependent cells) [µM] | Caspase 3/7 activation in MCL-1-dependent cells [11] | IC50 (BCL-XLΔC) [µM]
1 | CN(C)CC[C@H](CSc1ccccc1)Nc1ccc(S(=O)(=O)NC(=O)c2ccc(N3CCN(Cc4ccccc4-c4ccc(Cl)cc4)CC3)cc2)cc1[N+](=O)[O-] [ABT-737, reference compound] | dose-responsive caspase 3/7 activation | had no effect | no observed caspase 3/7 activation | 1.6 | had no effect on MCL-1ΔNΔC activity | showed no activity toward MCL-1ΔNΔC | no effect on the MCL-1-dependent cells | no significant effect | no significant effect | no observed caspase 3/7 activation |  |  |  |  |  |  | 
2 | Cc1cs/c(=N\C2CCCCC2)n1/N=C/c1ccc(O)c(O)c1O [MIM1, 4-((E)-(((Z)-2-(cyclohexylimino)-4-methylthiazol-3(2H)-yl)imino)methyl)benzene-1,2,3-triol] |  |  | no observed caspase 3/7 activation |  | preventing BAX suppression by MCL-1ΔNΔC |  |  | no significant effect | no significant effect | no observed caspase 3/7 activation | dose-dependent dissociation of the inhibitory MCL-1/BAK complex | little to no effect on the BCL-XL-dependent cells | 4.8 | 7.5 | 4.2 | dose-dependent induction of caspase 3/7 activity | > 50
